Measurements from different studies.
Compare with care: the assays were run in different laboratories.
Target: Acetylcholinesterase (ACHE, Homo sapiens, UniProt P22303)
Effect on: enzyme activity
Mode: inhibitor

CN1CCN(CCCOc2ccc3occc(=O)c3c2)CC1 — IC50 (Ellman; pH 7.4): 65.1 µM
C=CCn1c2cc(OC(=O)CCCCN3CCN(Cc4ccc(F)cc4)CC3)ccc2c2ccnc(C)c21 — IC50 (Ellman): 0.0894 µM
CCC(CC)CSc1ccccc1OC(=O)NC — IC50 (Ellman): 5.13 µM
COc1cc(NS(C)(=O)=O)ccc1Nc1c2ccccc2nc2ccccc12 — IC50: 22.5 µM
Cn1ccc(=O)n(C)c1=O — IC50 (Ellman): 0.388 µM
C=CCn1c2cc(OC(=O)CCCCN3CCN(Cc4ccccc4Cl)CC3)ccc2c2ccnc(C)c21 — IC50 (Ellman): 0.116 µM
C#CCNc1nc(NCCCCC2CCN(Cc3ccccc3)CC2)c(C#N)c(-c2ccccc2)c1C#N — IC50 (Ellman): 0.006 µM
CNC(=O)Oc1cccc2c1OC(C)(C)C2 — IC50 (Ellman): 0.038 µM
CCOP(=S)(OCC)O/N=C(\C#N)c1ccccc1 — IC50: 22.6 µM
CC[n+]1c(-c2ccccc2)c2cc(N)ccc2c2ccc(N)cc21 — IC50 (Ellman): 22.9 µM
C=CCn1c2cc(OC(=O)CCCCN3CCN(Cc4ccccc4C(F)(F)F)CC3)ccc2c2ccnc(C)c21 — IC50 (Ellman): 0.0484 µM
CS(=O)(=O)n1cc(Br)c(=O)[nH]c1=O — IC50 (Ellman): 0.111 µM
C=CCn1c2cc(OC(=O)CCCCN3CCN(Cc4ccc(C)cc4)CC3)ccc2c2ccnc(C)c21 — IC50 (Ellman): 0.0126 µM
O=C(CN1C2=NCCN2c2ccccc21)c1ccc(-c2ccccc2)cc1 — IC50: 19.5 µM
C=CCn1c2cc(OC(=O)CCCCN3CCN(Cc4ccccc4)CC3)ccc2c2ccnc(C)c21 — IC50 (Ellman): 0.0588 µM
C#CCN(C)c1nc(NCCCCC2CCN(Cc3ccccc3)CC2)c(C#N)c(-c2ccccc2)c1C#N — IC50 (Ellman): 0.025 µM
C=CCn1c2cc(OC(=O)CCCCN3CCN(Cc4cccc(F)c4)CC3)ccc2c2ccnc(C)c21 — IC50 (Ellman): 0.106 µM
C#CCN(C)c1nc(NCCCC2CCN(Cc3ccccc3)CC2)c(C#N)cc1C#N — IC50 (Ellman): 0.0263 µM
c1cc(CN2CCCCC2)cc(OCCCNc2nc3ccccc3s2)c1 — IC50: 22.6 µM
CNC(=O)Oc1cccc2c1OC(C)(C)O2 — IC50 (Ellman): 0.182 µM
C[C@@H]1CCCN1CCCCOc1ccc2occc(=O)c2c1 — IC50 (Ellman; pH 7.4): 8.62 µM
Cc1cc(O)nc(O)n1 — IC50 (Ellman): 0.191 µM
